Experimental findings from PubChem BioAssay are described below.

What is called viability is a read-out of living cells in per cent, often relative to untreated cells. As a reminder, the inhibition is the drop in the measured response relative to a control, in per cent.

A short description of experiment [1]: Her2 expression decrease, cell viability multiplex – SKBR3 breast tumor cells, AlphaScreen, ATP viability, primary screen (AID 461;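 active = Her2 level under about 52% in both replicate screens, with viability over 70% of control, limit read from the data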;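 as to Her2 level: lower value means less Her2 protein in the cells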;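 as to viability: percent of carrier control wells set as 100% viability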). Conditions: SKBR3 Her2 protein level, 18-24 h, measured here: SKBR3 viability, ATP luminescence, at 10 µM. On the technique in general: Bead proximity is the source of the signal in Alpha formats.
The target in experiment [2] is Receptor tyrosine-protein kinase erbB-2 (Homo sapiens) (UniProt P04626). Described as above. Conditions: 18-24 h, at 10 µM, stronger effect = lower value.
Experiment [3] in a line: reduced viability of SK-BR-3 breast cancer cells – cell-based, 24 h, human, pilot screen (AID 572;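 active = viability at or below 10% of carrier control in both of two separate runs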;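 also: compound exposure lasted between 18 and 24 h rather than exactly 24 h; 100% = carrier-treated control wells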). To be noted: SK-BR-3 viability, CellTiter-Glo luminescence, at 10 µM, stronger effect = lower value.
The nature of experiment [4]: HUVEC growth inhibition – cell-based, human, primary screen (AID 575).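 Also: 100% = median of untreated cell wells with 0.1% DMSO on each plate.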 To be noted: HUVEC proliferation, CellTiter-Glo luminescence, 72 h; at 10 µM; stronger effect = lower value. The essentials: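 Assay system: primary human umbilical vein endothelial cells / Buffer or medium: endothelial basal medium with 2% FBS plus growth supplements / Compound dosing: one dose, 10 µM final, 0.1% DMSO / Timing: 72 h treatment at 37 °C / Signal: CTG luminescence / Benchmarks: 32 DMSO-only cell-control wells (high), 32 MePR drug-control wells (low) per plate / Plate: collagen-coated 384-well format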
In general terms: ATP-based viability assays read luminescence as a measure of living cells.

Experiment [5] in a line: H69AR cell proliferation blockers – human, duplicate replicates, primary screen (AID 580;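 active = viability at or under a set limit in both replicates, limit being median viability minus 3 SD, cut at about 48% in these data, passing the limit was not always enough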;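 also: 100% = mean luminescence of untreated wells and 0% = no signal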). To be noted: H69AR lung tumor cells viability, ATP luminescence, 72 h; at 10 µM; stronger effect = lower value.
The nature of experiment [6]: MRP1 drug-resistance reversers in H69AR cells – cell-based, doxorubicin co-treatment, pilot screen (AID 601;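 active = viability loss from added drug above about 55%, and viability with drug at most 40%, in both replicates, limit read from the data, passing the limit was not always enough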). To be noted: CellTiter-Glo, 72 h, at 10 µM; for differential viability (reversal): stronger effect = higher value.
Experiment [7] can be described thus: yeast transport mutant growth inhibition pilot in 384-well plates, post-Golgi transport modulator project (AID 636; in the data active = inhibition above about 31%). To be noted: absorbance 615 nm, about 18 h, stronger effect = higher value.
Experiment [8] in a line: growth suppression of yeast trafficking mutant, preliminary HTS, modulators of trafficking downstream of Golgi apparatus project, 1536-format plate, OD 615 nm (AID 637; in the data active = inhibition above about 30%). Conditions: yeast transport mutant growth, absorbance 615 nm, 18 h; stronger effect = higher value.
Setting [9] is: H69AR cells + 2 uM doxorubicin, measured here: viability with 2 uM doxorubicin, stronger effect = lower value.
Setting [10] is: H69AR cells, compound alone cytotoxicity.

SMILES strings stand for the structures. Activity calls are given as the source filed them.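 The calls were made as follows, unless noted: active = viability at or below 30% in both replicate assays; inconclusive = viability at or below 30% in just one of the two assays; inactive = the rest.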

Receptor tyrosine-protein kinase erbB-2 (Homo sapiens), sequence (P04626 whole entry, looked up): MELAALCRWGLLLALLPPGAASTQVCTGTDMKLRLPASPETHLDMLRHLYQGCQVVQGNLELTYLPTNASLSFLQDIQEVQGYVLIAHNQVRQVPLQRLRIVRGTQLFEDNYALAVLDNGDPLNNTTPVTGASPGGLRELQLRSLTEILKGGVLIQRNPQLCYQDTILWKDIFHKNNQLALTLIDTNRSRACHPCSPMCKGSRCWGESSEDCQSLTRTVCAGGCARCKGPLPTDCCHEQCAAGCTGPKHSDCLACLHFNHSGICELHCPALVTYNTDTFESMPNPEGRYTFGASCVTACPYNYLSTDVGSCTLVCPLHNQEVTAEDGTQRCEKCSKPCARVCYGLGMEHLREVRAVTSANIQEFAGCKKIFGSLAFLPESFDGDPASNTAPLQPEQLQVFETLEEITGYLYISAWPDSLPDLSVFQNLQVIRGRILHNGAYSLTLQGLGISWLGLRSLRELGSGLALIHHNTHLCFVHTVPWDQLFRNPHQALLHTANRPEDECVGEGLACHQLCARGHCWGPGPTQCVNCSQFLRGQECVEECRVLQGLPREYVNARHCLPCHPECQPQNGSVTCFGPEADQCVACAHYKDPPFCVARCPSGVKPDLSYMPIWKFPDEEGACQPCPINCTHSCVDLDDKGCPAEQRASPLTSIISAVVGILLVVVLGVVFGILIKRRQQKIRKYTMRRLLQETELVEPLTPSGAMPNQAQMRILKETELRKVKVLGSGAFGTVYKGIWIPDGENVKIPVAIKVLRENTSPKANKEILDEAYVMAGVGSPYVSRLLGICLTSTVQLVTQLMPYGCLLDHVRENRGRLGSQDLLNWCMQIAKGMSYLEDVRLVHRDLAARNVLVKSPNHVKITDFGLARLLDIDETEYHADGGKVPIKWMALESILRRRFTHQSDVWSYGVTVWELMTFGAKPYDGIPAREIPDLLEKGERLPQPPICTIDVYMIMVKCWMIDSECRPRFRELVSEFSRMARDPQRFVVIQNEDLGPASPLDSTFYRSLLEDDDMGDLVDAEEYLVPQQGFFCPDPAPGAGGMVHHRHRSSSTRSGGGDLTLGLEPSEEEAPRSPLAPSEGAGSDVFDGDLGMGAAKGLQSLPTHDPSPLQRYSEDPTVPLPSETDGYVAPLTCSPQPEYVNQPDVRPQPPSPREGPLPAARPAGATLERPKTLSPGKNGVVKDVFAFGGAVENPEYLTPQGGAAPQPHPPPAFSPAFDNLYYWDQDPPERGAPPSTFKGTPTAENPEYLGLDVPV

Take `CN(C)CCCNC(=O)c1ccc(CN(c2ccccc2)S(C)(=O)=O)cc1`: the viability was 97.5% in experiment [1]; 97.5% (inactive) in experiment [3]; 86.4% (inactive) in experiment [4]; 92.1% (inactive) in experiment [5]; 89% in experiment [6] (setting [9]); 92.1% in experiment [6] (setting [10]). Besides, the Her2 level in experiment [2] is 96% (inactive). Moreover, the differential viability (reversal) in experiment [6] (H69AR cells + 2 uM doxorubicin) is 3.06% (inactive). In addition, the results for the inhibition in experiment [7] and in experiment [8] were 0.91% (inactive) and -7.87% (inactive), respectively.

Turning to `COc1ccc(CNC(=O)CCc2nc(-c3ccccc3F)no2)c(OC)c1`, the viability was 80% in experiment [1]; 80% (inactive) in experiment [3]; 90% (inactive) in experiment [4]; 95.9% (inactive) in experiment [5]; 92.2% in experiment [6] (setting [9]); 95.9% in experiment [6] (setting [10]). In addition, the Her2 level in experiment [2] was 95% (inactive). Moreover, in experiment [6] (H69AR cells + 2 uM doxorubicin), the differential viability (reversal) was 3.65% (inactive). Besides, the inhibition in experiment [7] is -4.08% (inactive); in experiment [8] it was -0.17% (inactive).

Turning to `CC(=O)c1c(C)[nH]c(C(=O)N2CCN(C(=O)c3ccco3)CC2)c1C`, the viability is 85% in experiment [1]; 85% (inactive) in experiment [3]; 94.5% (inactive) in experiment [4]; 99.1% (inactive) in experiment [5]; 98.7% in experiment [6] (setting [9]); 99.1% in experiment [6] (setting [10]). The Her2 level in experiment [2] was 102% (inactive). The differential viability (reversal) in experiment [6] (H69AR cells + 2 uM doxorubicin) was 0.42% (inactive). The figures for the inhibition in experiment [7] and in experiment [8] were -2.3% (inactive) and -0.49% (inactive), respectively.

For `C=CCOC(=O)C(C#N)c1nc2ccccc2nc1N1CCN(Cc2ccccc2)CC1` (stereo not given), the viability in experiment [1] was 94%; in experiment [3], 94% (inactive); in experiment [4], 77.7% (inactive); in experiment [5], 84.1% (inactive); in experiment [6] (setting [9]), 93.6%; in experiment [6] (setting [10]) it was 84.1%. The Her2 level in experiment [2] is 79% (inactive). Further, the differential viability (reversal) in experiment [6] (H69AR cells + 2 uM doxorubicin) was -9.45% (inactive). The inhibition in experiment [7] was -4.53% (inactive); in experiment [8], 2.3% (inactive).

For `COc1ccc(-n2c(SCC(=O)c3c(N)n(C)c(=O)n(C)c3=O)nc3ccccc32)cc1`, the viability is 105% in experiment [1]; 105% (inactive) in experiment [3]; 90% (inactive) in experiment [4]; 98.5% (inactive) in experiment [5]; 86% in experiment [6] (setting [9]); 98.5% in experiment [6] (setting [10]). Besides, in experiment [2], the Her2 level is 71.5% (inactive). Moreover, the differential viability (reversal) in experiment [6] (H69AR cells + 2 uM doxorubicin) was 12.6% (inactive). The inhibition in experiment [7] is -4.73% (inactive); in experiment [8], 1.9% (inactive).

As for `CC(C)(C)NCc1cc2ccccc2[nH]c1=O`, the viability in experiment [1] is 90%; in experiment [3] it was 90% (inactive); in experiment [4] it was 99.1% (inactive); in experiment [5], 93.2% (inactive); in experiment [6] (setting [9]), 83.3%; in experiment [6] (setting [10]), 93.2%. In addition, in experiment [2], the Her2 level is 74.5% (inactive). For the same molecule, in experiment [6] (H69AR cells + 2 uM doxorubicin), the differential viability (reversal) is 9.9% (inactive). For the same molecule, the inhibition in experiment [7] is -9.05% (inactive); in experiment [8], -2.5% (inactive).

For the molecule `COc1ccc(C(=O)NCCCCCC(=O)O)cc1OC`, the viability in experiment [1] is 125%; in experiment [3], 125% (inactive); in experiment [4], 90.5% (inactive); in experiment [5], 92.2% (inactive); in experiment [6] (setting [9]), 101%; in experiment [6] (setting [10]) it was 92.2%. Moreover, in experiment [2], the Her2 level is 99% (inactive). Further, in experiment [6] (H69AR cells + 2 uM doxorubicin), the differential viability (reversal) is -8.78% (inactive). In addition, the inhibition in experiment [7] was -7.24% (inactive); in experiment [8], -3.33% (inactive).

For `CC1(C)Cc2c(c(-c3ccccc3)nc(N3CCCC3)c2C(N)=O)CO1`, the viability in experiment [1] was 106%; in experiment [3], 106% (inactive); in experiment [4], 92.3% (inactive); in experiment [5], 87% (inactive); in experiment [6] (setting [9]), 82.4%; in experiment [6] (setting [10]), 87%. For the same molecule, the Her2 level in experiment [2] is 97.5% (inactive). Further, the differential viability (reversal) in experiment [6] (H69AR cells + 2 uM doxorubicin) was 4.6% (inactive). In addition, the inhibition in experiment [7] was -1.95% (inactive); in experiment [8], 1.15% (inactive).

For the molecule `CCC(c1nnnn1CCOC)N(Cc1ccc(C)cc1)Cc1cc2cc(OC)ccc2[nH]c1=O` (stereo not given), the viability in experiment [1] is 115%; in experiment [3] it was 115% (inactive); in experiment [4] it was 71.9% (inactive); in experiment [5], 72.5% (inactive); in experiment [6] (setting [9]), 64.7%; in experiment [6] (setting [10]), 72.5%. The Her2 level in experiment [2] was 89% (inactive). Also, the differential viability (reversal) in experiment [6] (H69AR cells + 2 uM doxorubicin) was 7.76% (inactive). Moreover, the values for the inhibition in experiment [7] and in experiment [8] were -3.03% (inactive) and -1.77% (inactive), respectively.

Regarding `O=C(NC1=NCCS1)NC12CC3CC(CC(C3)C1)C2`, the viability is 111% in experiment [1]; 111% (inactive) in experiment [3]; 98.4% (inactive) in experiment [4]; 93% (inactive) in experiment [5]; 88.7% in experiment [6] (setting [9]); 93% in experiment [6] (setting [10]). The Her2 level in experiment [2] is 106% (inactive). Also, the differential viability (reversal) in experiment [6] (H69AR cells + 2 uM doxorubicin) was 4.27% (inactive). Further, the inhibition is -4.53% (inactive) in experiment [7] and 5.08% (inactive) in experiment [8].

Consider `COc1ccccc1OCC(=O)Nc1cccc(-c2nc3ccccc3o2)c1`, for which the viability in experiment [1] was 104%; in experiment [3], 104% (inactive); in experiment [4], 52.8% (inactive); in experiment [5], 65.1% (inactive); in experiment [6] (setting [9]) it was 79.3%; in experiment [6] (setting [10]), 65.1%. For the same molecule, the Her2 level in experiment [2] was 78.5% (inactive). For the same molecule, the differential viability (reversal) in experiment [6] (H69AR cells + 2 uM doxorubicin) was -14.2% (inactive). Moreover, the inhibition in experiment [7] was -0.13% (inactive); in experiment [8], 23% (inactive).

For `Cc1ccc(C(=O)NC2CC3CCCC(C2)N3C(=O)NC2CCCCC2)cc1` (stereo not given), the viability in experiment [1] was 92%; in experiment [3], 92% (inactive); in experiment [4], 111% (inactive); in experiment [5], 98.5% (inactive); in experiment [6] (setting [9]), 90.6%; in experiment [6] (setting [10]) it was 98.5%. Besides, the Her2 level in experiment [2] is 109% (inactive). Further, the differential viability (reversal) in experiment [6] (H69AR cells + 2 uM doxorubicin) was 7.93% (inactive). In addition, the figures for the inhibition in experiment [7] and in experiment [8] were -5.73% (inactive) and -2.1% (inactive), respectively.

As for `CC(=O)N1CCN(S(=O)(=O)c2cccc(C(=O)Nc3ccc4c(c3)CCC4)c2)CC1`, the viability in experiment [1] is 76.5%; in experiment [3], 76.5% (inactive); in experiment [4] it was 77.9% (inactive); in experiment [5], 98% (inactive); in experiment [6] (setting [9]), 93.2%; in experiment [6] (setting [10]), 98%. Further, the Her2 level in experiment [2] is 90.5% (inactive). The differential viability (reversal) in experiment [6] (H69AR cells + 2 uM doxorubicin) is 4.81% (inactive). Moreover, the inhibition in experiment [7] is -5.53% (inactive); in experiment [8] it was 5% (inactive).

As for `CCn1cc(C(=O)N2CCCC2)c(=O)c2cc(S(=O)(=O)N3CCOCC3)ccc21`, the viability in experiment [1] is 116%; in experiment [3] it was 116% (inactive); in experiment [4] it was 92.2% (inactive); in experiment [5], 99.5% (inactive); in experiment [6] (setting [9]), 98.3%; in experiment [6] (setting [10]) it was 99.5%. Moreover, in experiment [2], the Her2 level was 99% (inactive). The differential viability (reversal) in experiment [6] (H69AR cells + 2 uM doxorubicin) was 1.21% (inactive). For the same molecule, the figures for the inhibition in experiment [7] and in experiment [8] were -5.92% (inactive) and -6.51% (inactive), respectively.
